The text below walks through data of ChEMBL document CHEMBL3407391, “Ether analogues of DPA-714 with subnanomolar affinity for the translocator protein (TSPO)” (Eur J Med Chem, 2015).

One test deals with C6. The experiment in a line: Induction of pregnenolone production in rat C6 cells at 40 uM after 2 hrs by ELISA based steroidogenesis assay relative to control. In kind it is functional. Summed up:
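C6 glioma cells grown in DMEM with 10% FBS at 37 °C, 5% CO2, then seeded at 1×10^4 cells/well and washed three times with simple salts medium (HEPES/NaOH pH 7.4, 0.1% BSA). Cells were exposed to compound at 40 μM in salts medium with trilostane (25 μM) and SU 10603 (10 μM) for 2 h at 37 °C, DMSO ≤0.5%. Secreted pregnenolone was measured by ELISA; 6–9 replicates.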

The target of test [1] is T1, Translocator protein (Rattus norvegicus, UniProt P16257). Further details: species or system Wistar, Kidney.
The target in test [2] is Translocator protein (Homo sapiens, UniProt P30536). In words: Inhibition of human TSPO.
In test [3] the target is T1, Translocator protein. The experiment in a line: Inhibition of rat TSPO.

T1 sequence (P16257 whole entry, looked up): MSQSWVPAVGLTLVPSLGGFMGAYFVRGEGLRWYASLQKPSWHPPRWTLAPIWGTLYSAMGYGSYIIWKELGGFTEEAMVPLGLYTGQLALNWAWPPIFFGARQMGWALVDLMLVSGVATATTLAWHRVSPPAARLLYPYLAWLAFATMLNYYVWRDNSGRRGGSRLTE
Sequence of Translocator protein (Homo sapiens, UniProt P30536) (P30536 whole entry): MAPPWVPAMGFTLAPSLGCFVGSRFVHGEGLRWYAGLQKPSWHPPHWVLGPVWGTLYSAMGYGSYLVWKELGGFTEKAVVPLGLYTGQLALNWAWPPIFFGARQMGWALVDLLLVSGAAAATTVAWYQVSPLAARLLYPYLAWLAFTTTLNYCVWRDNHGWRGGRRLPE

`CCN(CC)C(=O)Cc1c(-c2ccc(OCc3ccccc3C(F)(F)F)cc2)nn2c(C)cc(C)nc12` showed an Activity with C6 of 331.7%. Besides, the inhibition constant (Ki) on Translocator protein [1] came out at 1.4 nM.
Regarding `CCN(CC)C(=O)Cc1c(-c2ccc(OCc3ccc(C(F)(F)F)cc3)cc2)nn2c(C)cc(C)nc12`, in the test with C6, the Activity came to 189.9%. Moreover, the affinity at Translocator protein [1] corresponds to a Ki of 1.6 nM.
The like results for `CCN(CC)C(=O)Cc1c(-c2ccc(OC3CCCC3)cc2)nn2c(C)cc(C)nc12` were, in that order, 273.4% and 1.5 nM.
In the test on C6, `CCC(C)N(C)C(=O)c1cc2ccccc2c(-c2ccccc2Cl)n1` (stereo unspecified) [PK-11195] displayed an Activity of 166.5%.
The same measure, in the same setting: with `CCN(CC)C(=O)Cc1c(-c2ccc(OCC(C)C)cc2)nn2c(C)cc(C)nc12` the figure was 206.5%.
`CCN(CC)C(=O)Cc1c(-c2ccc(OCc3cccc(C(F)(F)F)c3)cc2)nn2c(C)cc(C)nc12` showed an Activity in the test on C6 of 230%. For the same molecule, the Ki at Translocator protein [1] stood at 0.67 nM.
Molecule `CCN(CC)C(=O)Cc1c(-c2ccc(OCc3ccccc3)cc2)nn2c(C)cc(C)nc12` had an Activity with C6 of 262.4%.
The same measure, in the same setting: the result for `CCN(CC)C(=O)Cc1c(-c2ccc(OC(C)C)cc2)nn2c(C)cc(C)nc12` reads 165%.
In the case of `COc1ccccc1CN(C(C)=O)c1cnccc1Oc1ccccc1`, the Ki at Translocator protein [2] is 2.5 nM; at Translocator protein [3], 0.7 nM.
The molecule `CCN(CC)C(=O)Cc1c(-c2ccc(OC3CCC3)cc2)nn2c(C)cc(C)nc12` returned an Activity in the test on C6 of 184.3%. Further, on Translocator protein [1], the Ki was found to be 0.86 nM.
In the test with C6, `CCN(CC)C(=O)Cc1c(-c2ccc(OCC3CC3)cc2)nn2c(C)cc(C)nc12` gave an Activity of 226.3%.
The molecule `CCN(CC)C(=O)Cc1c(-c2ccc(OCC3CCC3)cc2)nn2c(C)cc(C)nc12` registered an Activity with C6 of 298.4%.
`CCN(CC)C(=O)Cc1c(-c2ccc(OCC3CCCC3)cc2)nn2c(C)cc(C)nc12` gave an Activity in the test with C6 of 173.9%.
As for `CCN(CC)C(=O)Cc1c(-c2ccc(OCC3CCCCC3)cc2)nn2c(C)cc(C)nc12`, the Activity with C6 was found to be 134.2%.
For `CCN(CC)C(=O)Cc1c(-c2ccc(OCc3cccc(F)c3)cc2)nn2c(C)cc(C)nc12`, the Activity with C6 was found to be 281.2%. Besides, the Ki on Translocator protein [1] worked out at 0.47 nM.
In the case of `CCN(CC)C(=O)Cc1c(-c2ccc(OCCc3ccccc3)cc2)nn2c(C)cc(C)nc12`, the Activity with C6 was determined as 254%.
Take `CCN(CC)C(=O)Cc1c(-c2ccc(OCc3ccc(F)cc3)cc2)nn2c(C)cc(C)nc12`: the Activity in the test with C6 came out at 311.7%.
In the test with C6, `CCN(CC)C(=O)Cc1c(-c2ccc(OCc3ccccc3F)cc2)nn2c(C)cc(C)nc12` returned an Activity of 161.5%.
For `COc1ccc(OC)c(CN(C(C)=O)c2cc(F)ccc2Oc2ccccc2)c1`, the Ki on Translocator protein [2] came to 0.2 nM. This lies in the sub-nanomolar range.
